# Measured values published in ChEMBL document CHEMBL1157589, “Antifungal 3,5-disubstituted furanones: From 5-acyloxymethyl to 5-alkylidene derivatives” (Bioorg Med Chem, 2010).
# Experiments:
# [1] = system: Candida albicans; experiment: Antifungal activity against Candida albicans ATCC 44859 after 48 hrs by microdilution method; format: functional; conditions: ATCC 44859, 48 h
# Procedure, shortened: (§1)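 Yeasts held on Sabouraud dextrose agar. MIC by NCCLS M27-A broth microdilution in RPMI 1640 with L-glutamine, buffered with 0.165 M MOPS to pH 7.0. Compounds in DMSO (≤2% final), twofold dilutions 500–0.48. Final inoculum 5 × 10³ ± 0.2 cfu mL⁻¹. Incubated at 35 °C; absorbance at 540 nm read at 24 and 48 h. MIC is 80% growth inhibition versus control; run twice in duplicate.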
# [2] = system: Candida albicans; experiment: Antifungal activity against Candida albicans ATCC 90028 after 24 hrs by microdilution method; format: functional; conditions: ATCC 90028, 24 h; procedure, shortened: as §1
# [3] = system: Candida albicans; experiment: Antifungal activity against Candida albicans ATCC 90028 after 48 hrs by microdilution method; format: functional; conditions: ATCC 90028, 48 h; procedure, shortened: as §1
# [4] = system: Candida parapsilosis; experiment: Antifungal activity against Candida parapsilosis ATCC 22019 after 24 hrs by microdilution method; format: functional; conditions: Lodderomyces parapsilosis, ATCC 22019, 24 h; procedure, shortened: as §1
# [5] = system: Candida parapsilosis; experiment: Antifungal activity against Candida parapsilosis ATCC 22019 after 48 hrs by microdilution method; format: functional; conditions: Lodderomyces parapsilosis, ATCC 22019, 48 h; procedure, shortened: as §1
# [6] = system: Pichia kudriavzevii; experiment: Antifungal activity against Candida krusei ATCC 6258 after 24 hrs by microdilution method; format: functional; conditions: ATCC 6258, 24 h; procedure, shortened: as §1
# [7] = system: Pichia kudriavzevii; experiment: Antifungal activity against Candida krusei ATCC 6258 after 48 hrs by microdilution method; format: functional; conditions: ATCC 6258, 48 h; procedure, shortened: as §1
# [8] = system: Pichia kudriavzevii; experiment: Antifungal activity against Candida krusei E28 after 24 hrs by microdilution method; format: functional; conditions: E28, 24 h; procedure, shortened: as §1
# [9] = system: Pichia kudriavzevii; experiment: Antifungal activity against Candida krusei E28 after 48 hrs by microdilution method; format: functional; conditions: E28, 48 h; procedure, shortened: as §1
# [10] = system: Candida tropicalis; experiment: Antifungal activity against Candida tropicalis 156 after 24 hrs by microdilution method; format: functional; conditions: Candida tropicalis, 156, 24 h; procedure, shortened: as §1
# [11] = system: Candida tropicalis; experiment: Antifungal activity against Candida tropicalis 156 after 48 hrs by microdilution method; format: functional; conditions: Candida tropicalis, 156, 48 h; procedure, shortened: as §1
# [12] = system: Nakaseomyces glabratus; experiment: Antifungal activity against Candida glabrata 20/I after 24 hrs by microdilution method; format: functional; procedure, shortened: as §1
# [13] = system: Nakaseomyces glabratus; experiment: Antifungal activity against Candida glabrata 20/I after 48 hrs by microdilution method; format: functional; procedure, shortened: as §1
# [14] = system: Clavispora lusitaniae; experiment: Antifungal activity against Candida lusitaniae 2446/I after 24 hrs by microdilution method; format: functional; procedure, shortened: as §1
# [15] = system: Clavispora lusitaniae; experiment: Antifungal activity against Candida lusitaniae 2446/I after 48 hrs by microdilution method; format: functional; procedure, shortened: as §1
# [16] = system: Trichosporon beigelii; experiment: Antifungal activity against Trichosporon beigelii 1188 after 24 hrs by microdilution method; format: functional; conditions: Trichosporon beigelii, 1188, 24 h; procedure, shortened: as §1
# [17] = system: Trichosporon beigelii; experiment: Antifungal activity against Trichosporon beigelii 1188 after 48 hrs by microdilution method; format: functional; conditions: Trichosporon beigelii, 1188, 48 h; procedure, shortened: as §1
# [18] = system: Aspergillus fumigatus; experiment: Antifungal activity against Aspergillus fumigatus 231 after 24 hrs by microdilution method; format: functional; conditions: Aspergillus fumigatus, 231, 24 h
# Procedure, shortened: (§2)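 Filamentous strains held on Sabouraud dextrose agar. NCCLS M27-A broth microdilution in RPMI 1640 with L-glutamine and 0.165 M MOPS, pH 7.0. DMSO diluent ≤2% final; twofold dilutions 500–0.48. Inoculum 5 × 10³ ± 0.2 cfu mL⁻¹ final.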
# [19] = system: Aspergillus fumigatus; experiment: Antifungal activity against Aspergillus fumigatus 231 after 48 hrs by microdilution method; format: functional; conditions: Aspergillus fumigatus, 231, 48 h; procedure, shortened: as §2
# [20] = system: Lichtheimia corymbifera; experiment: Antifungal activity against Absidia corymbifera 272 after 24 hrs by microdilution method; format: functional; conditions: Lichtheimia corymbifera, 272, 24 h; procedure, shortened: as §2
# [21] = system: Lichtheimia corymbifera; experiment: Antifungal activity against Absidia corymbifera 272 after 48 hrs by microdilution method; format: functional; conditions: Lichtheimia corymbifera, 272, 48 h; procedure, shortened: as §2
# [22] = system: Trichophyton mentagrophytes; experiment: Antifungal activity against Trichophyton mentagrophytes 445 after 72 hrs by microdilution method; format: functional; conditions: Trichophyton mentagrophytes, 445, 72 h
# Procedure, shortened: (§3)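 Dermatophyte held on Sabouraud dextrose agar. M27-A microdilution in MOPS-buffered (0.165 M, pH 7.0) RPMI 1640 with L-glutamine. DMSO ≤2% final; twofold dilutions 500–0.48. Inoculum 5 × 10³ ± 0.2 cfu mL⁻¹ final. Incubated at 35 °C; MIC read visually at 72 and 120 h as 80% inhibition of control growth; determined twice in duplicate.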
# [23] = system: Trichophyton mentagrophytes; experiment: Antifungal activity against Trichophyton mentagrophytes 445 after 120 hrs by microdilution method; format: functional; conditions: Trichophyton mentagrophytes, 445, 120 h; procedure, shortened: as §3
# [24] = system: L1210; experiment: Cytostatic activity against mouse L1210 cells after 72 hrs by XTT assay; format: functional, cell-based; conditions: l1210
# Procedure, shortened: (§4)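 Leukemia cells (L1210 ATCC CCL 219, CCRF-CEM ATCC CCL 119, HL-60 ATCC CCL 240) grown in 24-well plates in RPMI 1640 with fetal calf serum. Growth assessed 72 h after drug addition. Viability measured by XTT spectrophotometric assay; potency given as IC50.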
# [25] = system: HL-60; experiment: Cytostatic activity against human HL60 cells after 72 hrs by XTT assay; format: functional, cell-based; conditions: hl-60; procedure, shortened: as §4
# [26] = system: CCRF-CEM; experiment: Cytostatic activity against human CCRF-CEM cells after 72 hrs by XTT assay; format: functional, cell-based; conditions: ccrf-cem; procedure, shortened: as §4
# [27] = system: Candida albicans; experiment: Antifungal activity against Candida albicans ATCC 44859 after 24 hrs by microdilution method; format: functional; conditions: ATCC 44859, 24 h; procedure, shortened: as §1
# [28] = system: HeLa S3; experiment: Cytostatic activity against human HeLaS3 cells after 48 hrs by XTT assay; conditions: hela s3
MIC80 [1] [µM],MIC80 [2] [µM],MIC80 [3] [µM],MIC80 [4] [µM],MIC80 [5] [µM],MIC80 [6] [µM],MIC80 [7] [µM],MIC80 [8] [µM],MIC80 [9] [µM],MIC80 [10] [µM],MIC80 [11] [µM],MIC80 [12] [µM],MIC80 [13] [µM],MIC80 [14] [µM],MIC80 [15] [µM],MIC80 [16] [µM],MIC80 [17] [µM],MIC80 [18] [µM],MIC80 [19] [µM],MIC80 [20] [µM],SMILES,other results
250,500,500,250,500,250,500,250,500,250,500,500,500,500,500,250,500,250,500,500,O=C1OCC=C1c1ccc(Br)cc1,MIC80 [21]: 500 µM; MIC80 [22]: 250 µM; MIC80 [23]: 250 µM; IC50 [24]: Not Active; IC50 [25]: Not Active; IC50 [26]: Not Active; MIC80 [27]: 250 µM; IC50 [28]: Not Active
125,> 500,> 500,> 500,> 500,> 500,> 500,> 500,> 500,> 500,> 500,> 500,> 500,> 500,> 500,> 500,> 500,> 500,> 500,62.5,O=C1O/C(=C\CCCO)C=C1c1ccc(Br)cc1,MIC80 [21]: 62.5 µM; MIC80 [22]: 62.5 µM; MIC80 [23]: 62.5 µM; IC50 [24]: Not Active; IC50 [25]: Not Active; IC50 [26]: Not Active; MIC80 [27]: 62.5 µM; IC50 [28]: Not Active
